Assay results: ChEMBL document CHEMBL4265955, “Synthesis and antiproliferative activity of podocarpane and totarane derivatives” (Eur J Med Chem, 2018)
Activity calls are given as the source filed them. The calls are words filed in the database; no cut-off is given here.

Assays:
[1] = tested on: MCF7; assay: Antiproliferative activity against human MCF7 cells after 3 days by sulforhodamine B assay; format: functional, cell-based; conditions: MCF7, 72 h
Method in brief: (§1)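 Cells grown in DMEM with 10% heat-inactivated FBS, penicillin-streptomycin and 2 mM L-glutamine at 37°C, 5% CO2. Seeded at 5 x 10^3 cells/cm², exposed 24 h later to increasing compound concentrations for 3 days. Fixed with cold 10% TCA, stained with 0.4% SRB, dye solubilized in 10 mM Tris pH 10.5, OD read at 492 nm. IC50 taken by linear interpolation of semilog dose-response curve; seven biological replicates, mean ± SEM.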

[2] = tested on: T84; assay: Antiproliferative activity against human T84 cells after 3 days by sulforhodamine B assay; format: functional, cell-based; conditions: T84, 72 h; method in brief: as §1
[3] = tested on: A549; assay: Antiproliferative activity against human A549 cells after 3 days by sulforhodamine B assay; format: functional, cell-based; conditions: A549, 72 h; method in brief: as §1
[4] = Cytotoxicity against human PBMC assessed as cell viability at 5 uM by MTT assay relative to control; format: cell-based; conditions: PBMC (peripheral blood mononuclear cells), read-out: Activity
Method in brief: (§2)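 PBMC isolated from healthy donor blood by Histopaque-1077 density gradient centrifugation. Cultured in RPMI-1640 with 20% FBS, penicillin-streptomycin and 2 mM glutamine at 37°C, 5% CO2. Exposed to increasing compound concentrations; viability of non-adherent cultures measured by MTT at 570 and 595 nm and expressed against untreated control cultures.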

[5] = tested on: PBMC; assay: Cytotoxicity against human PBMC assessed as reduction in cell viability at 0.5 uM by MTT assay relative to control; format: cell-based
Method in brief: (§3)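 PBMC isolated from healthy donor blood by density gradient centrifugation (Histopaque-1077), cultured in RPMI-1640 with 20% FBS, penicillin-streptomycin and 2 mM glutamine at 37°C, 5% CO2. Cells exposed to increasing compound concentrations for 3 days. Viability read by MTT at 570 and 595 nm and expressed versus untreated control cultures.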

[6] = Cytotoxicity against human PBMC assessed as cell viability at 1 uM by MTT assay relative to control; format: cell-based; conditions: PBMC (peripheral blood mononuclear cells), read-out: Activity; method in brief: as §2
[7] = tested on: PBMC; assay: Cytotoxicity against human PBMC assessed as reduction in cell viability at 0.5 to 10 uM by MTT assay; format: cell-based; method in brief: as §3
[8] = Cytotoxicity against human PBMC assessed as cell viability at 2.5 uM by MTT assay relative to control; format: cell-based; conditions: PBMC (peripheral blood mononuclear cells), read-out: Activity; method in brief: as §2
[9] = tested on: PBMC; assay: Cytotoxicity against human PBMC assessed as reduction in cell viability at 10 uM by MTT assay relative to control; format: cell-based; method in brief: as §2
[10] = tested on: A549; assay: Potency index, ratio of 5-fluorouracil IC50 to test compound IC50 for human A549 cells; format: functional
[11] = tested on: A549; assay: Cell cycle arrest in human A549 cells assessed as reduction in accumulation at S phase at IC50 after 48 hrs by propidium iodide staining based flow cytometry; format: functional
[12] = tested on: A549; assay: Induction of apoptosis in human A549 cells assessed as viable cells at IC50 after 24 hrs by Annexin-V-FITC/propidium iodide staining based flow cytometry (reference value: 83.6%); format: functional
[13] = tested on: MCF7; assay: Potency index, ratio of 5-fluorouracil IC50 to test compound IC50 for human MCF7 cells; format: functional
[14] = tested on: T84; assay: Potency index, ratio of 5-fluorouracil IC50 to test compound IC50 for human T84 cells; format: functional
[15] = tested on: A549; assay: Cell cycle arrest in human A549 cells assessed as reduction in accumulation at G1 phase at IC50 after 48 hrs by propidium iodide staining based flow cytometry; format: functional
[16] = tested on: A549; assay: Induction of apoptosis in human A549 cells assessed as total apoptotic cells at IC50 after 24 hrs by Annexin-V-FITC/propidium iodide staining based flow cytometry (reference value: 13.2%); format: functional
[17] = tested on: A549; assay: Cell cycle arrest in human A549 cells assessed as accumulation at G2/M phase at IC50 after 24 hrs by propidium iodide staining based flow cytometry (reference value: 8.8%); format: functional
[18] = tested on: A549; assay: Induction of apoptosis in human A549 cells assessed as increase in Bax to Bcl2 ratio at 0.5 to 1 times IC50 after 24 hrs Western blot analysis; format: functional, cell-based
Method in brief: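 A-549 seeded at 4 x 10^4 cells/cm², treated 24 h later at 0x, 0.5x or 1x IC50 for 24 h. Lysed in SDS sample buffer, proteins separated on 12% acrylamide gels and transferred to nitrocellulose. Blocked 1 h in 3% milk/1% BSA/0.5% Tween-20 in PBS. Probed overnight with mouse monoclonal anti-Bax or anti-Bcl-2, then HRP anti-mouse IgG.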

[19] = tested on: A549; assay: Cell cycle arrest in human A549 cells assessed as accumulation at sub-G1 phase at IC50 after 48 hrs by propidium iodide staining based flow cytometry (reference value: 2.6%); format: functional
[20] = tested on: A549; assay: Cell cycle arrest in human A549 cells assessed as reduction in accumulation at G2/M phase at IC50 after 48 hrs by propidium iodide staining based flow cytometry; format: functional
[21] = tested on: A549; assay: Cell cycle arrest in human A549 cells assessed as accumulation at G0/G1 phase at IC50 after 24 hrs by propidium iodide staining based flow cytometry (reference value: 60.6%); format: functional

| Structure (SMILES) | IC50 [1] | IC50 [2] | IC50 [3] | other results |
| --- | --- | --- | --- | --- |
| COC(=O)c1cc(O)cc2c1CC[C@H]1[C@@](C)(C(=O)OC)CCC[C@]21C | > 40 µM | > 40 µM | > 40 µM |  |
| COC(=O)[C@@]1(C)CCC[C@]2(C)C3=C(CC[C@@H]12)C(C(C)C)=CC(=O)C3=O | 1.1 µM | 11.4 µM | 6.8 µM | viability at 5 µM [4]: 58.3%; Activity [5]: 25%; viability at 1 µM [6]: 69.2%; Activity [7]: Toxic; viability at 2.5 µM [8]: 64.7%; Activity [9]: 43.8% |
| COC(=O)c1cc2c(cc1OC)[C@@]1(C)CCC[C@](C)(C(=O)OC)[C@@H]1CC2 | > 40 µM | > 40 µM | > 40 µM |  |
| C=C(C)c1cc(O)cc2c1CC[C@H]1[C@@](C)(C(=O)OC)CCC[C@]21C | 26.1 µM | 30.7 µM | 23.7 µM |  |
| COC(=O)[C@@]1(C)CCC[C@]2(C)c3c(O)c(O)cc(C(C)C)c3CC[C@@H]12 | 2.8 µM | 1 µM | 0.6 µM | Ratio IC50 [10]: 4; Activity [11]: Active; viability at 5 µM [4]: 87.7%; Activity [12]: 54.2%; viability at 1 µM [6]: 86.4%; Ratio IC50 [13]: 4; viability at 2.5 µM [8]: 81.3%; Ratio IC50 [14]: 4; Activity [15]: Active; Activity [16]: 44%; Activity [17]: 14.5%; Activity [18]: Active; Activity [19]: 70.1%; Activity [9]: 21.5%; Activity [20]: Active; Activity [21]: 53.7% |
| COC(=O)c1cc2c(cc1O)[C@@]1(C)CCC[C@](C)(C(=O)OC)[C@@H]1CC2 | 21.7 µM | 20.7 µM | 17.2 µM |  |
| CC(=O)c1cc2c(cc1O)[C@@]1(C)CCC[C@](C)(CO)[C@@H]1CC2 | 9.3 µM | 7.8 µM | 4.8 µM |  |
| COC(=O)[C@@]1(C)CCC[C@]2(C)c3cc(O)cc(C(C)C)c3CC[C@@H]12 | 28.8 µM | 30.5 µM | 18.6 µM |  |
| O=c1[nH]cc(F)c(=O)[nH]1 [FLUOROURACIL] | 7.8 µM | 3.4 µM | 7.1 µM |  |
